pKd: −log10 of the molar value.
Experiments:
[1] = target: Serine/threonine-protein kinase mTOR (Homo sapiens) (UniProt P42345); experiment: Inhibition of recombinant GST-tagged human mTOR catalytic domain (1360 to 2549 residues) expressed in baculovirus expression system at 1 uM by FRET assay relative to control
How it was run: (§1)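 Single-point screen at 1 μM compound in a 220-kinase panel run by Life Technologies (SelectScreen). Z′-LYTE format: phosphorylation of a labeled peptide substrate read by FRET. Values are reported as percent inhibition.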

[2] = target: Tyrosine-protein kinase Tec (Homo sapiens) (UniProt P42680); experiment: Inhibition of recombinant full length His-tagged human TEC cytoplasmic domain expressed in baculovirus expression system at 1 uM by FRET assay relative to control
[3] = target: SRSF protein kinase 3 (Homo sapiens) (UniProt Q9UPE1); experiment: Inhibition of recombinant full length N-terminal GST-tagged human MSSK1 expressed in baculovirus at 1 uM by FRET assay relative to control
[4] = target: Homeodomain-interacting protein kinase 1 (Homo sapiens) (UniProt Q86Z02); experiment: Inhibition of recombinant GST-tagged human HIPK1 catalytic domain expressed in baculovirus expression system at 1 uM by FRET relative to control; how it was run: as §1
[5] = target: Bone morphogenetic protein receptor type-1A (Homo sapiens) (UniProt P36894); experiment: Inhibition of recombinant full length N-terminal GST-tagged human BMPR1A catalytic domain expressed in insect cells at 1 uM by FRET assay relative to control
[6] = target: Neuronal acetylcholine receptor; alpha4/beta2 (Homo sapiens) (UniProt P17787+P43681); experiment: Binding affinity to alpha4beta2 nAChR (unknown origin) receptor at 10 uM relative to control; format: protein-complex assay
How it was run: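 Broad radioligand-binding and enzyme screening panel covering 42 targets (biogenic amine and neuropeptide receptors, ion channels, neurotransmitter transporters, acetylcholinesterase). Single test concentration of 10 μM. Results expressed as binding relative to control, with a hit defined as >50% of control.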

[7] = target: Proto-oncogene tyrosine-protein kinase receptor Ret (Homo sapiens) (UniProt P07949); experiment: Inhibition of recombinant N-terminal GST-tagged human Ret cytoplasmic domain (658 to 1114 residues) expressed in baculovirus expression system at 1 uM by FRET assay relative to control
How it was run: (§2)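 Single-concentration screen at 1 μM in Life Technologies SelectScreen, across a 220-kinase panel. Z′-LYTE format measures phosphorylation of a labeled peptide by FRET. Results are reported as percent inhibition.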

[8] = target: Epidermal growth factor receptor (Homo sapiens) (UniProt P00533); experiment: Inhibition of recombinant GST-tagged human EGFR cytoplasmic domain (668 to 1210 residues) expressed in baculovirus expression system at 1 uM by FRET assay relative to control
How it was run: (§3)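 Part of a 220-kinase panel run at a single concentration of 1 μM. Z′-LYTE format: phosphorylation of a labelled peptide read by FRET. Values reported as percent inhibition.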

[9] = target: Mast/stem cell growth factor receptor Kit (Homo sapiens) (UniProt P10721); experiment: Inhibition of recombinant GST/His-tagged human KIT cytoplasmic domain (544 to 976 residues) at 1 uM by FRET assay relative to control; how it was run: as §1
[10] = target: SRSF protein kinase 1 (Homo sapiens) (UniProt Q96SB4); experiment: Inhibition of recombinant full length His-tagged human SRPK1 expressed in baculovirus expression system at 1 uM by FRET assay relative to control
[11] = target: RAC-alpha serine/threonine-protein kinase (Homo sapiens) (UniProt P31749); experiment: Inhibition of recombinant full length His-tagged human AKT1 expressed in baculovirus expression system at 1 uM by FRET assay relative to control
[12] = target: Wee1-like protein kinase (Homo sapiens) (UniProt P30291); experiment: Inhibition of recombinant N-terminal full length GST-tagged human WEE1 expressed in baculovirus expression system at 1 uM by FRET assay relative to control; how it was run: as §2
[13] = target: Cyclin-dependent kinase 1/cyclin B1 (Homo sapiens) (UniProt P06493+P14635); experiment: Inhibition of recombinant full length His-tagged human CDK1/CyclinB expressed in baculovirus expression system at 1 uM by FRET assay relative to control
[14] = target: Myosin light chain kinase, smooth muscle (Homo sapiens) (UniProt Q15746); experiment: Inhibition of recombinant human full length N-terminal GST-tagged smMLCK catalytic domain expressed in baculovirus expression system at 1 uM by FRET assay relative to control
[15] = target: Serine/threonine-protein kinase MARK1 (Homo sapiens) (UniProt Q9P0L2); experiment: Inhibition of recombinant full Length GST-tagged human MARK1 expressed in baculovirus expression system at 1 uM by FRET assay relative to control; how it was run: as §2
[16] = target: Ephrin type-A receptor 7 (Homo sapiens, UniProt Q15375); experiment: Inhibition of recombinant GST-tagged human EphA7 cytoplasmic domain expressed in baculovirus expression system at 1 uM by FRET assay relative to control; how it was run: as §1
[17] = target: Glycogen synthase kinase-3 alpha (Homo sapiens) (UniProt P49840); experiment: Inhibition of GSK3alpha (unknown origin) at 1 uM by FRET relative to control
[18] = target: TGF-beta receptor type-1 (Homo sapiens) (UniProt P36897); experiment: Inhibition of recombinant full length N-terminal GST-tagged human TGFBR1 (200 to 503 residues) expressed in baculovirus expression system at 1 uM by FRET assay relative to control
[19] = target: Mitogen-activated protein kinase kinase kinase 13 (Homo sapiens, UniProt O43283); experiment: Binding affinity to full length wild type human LZK (M1 to W966 residues) expressed in mammalian cells by KINOMEscan assay; format: cell-based
[20] = target: Interleukin-1 receptor-associated kinase 1 (Homo sapiens) (UniProt P51617); experiment: Inhibition of recombinant GST-tagged human IRAK1 (194 to 712 residues) expressed in baculovirus expression system at 1 uM by FRET relative to control; how it was run: as §1
[21] = target: Mitogen-activated protein kinase kinase kinase 2 (Homo sapiens) (UniProt Q9Y2U5); experiment: Inhibition of recombinant full length GST-tagged human MEKK2 expressed in baculovirus expression system at 1 uM by FRET assay relative to control; how it was run: as §3
[22] = target: Cytoplasmic tyrosine-protein kinase BMX (Homo sapiens) (UniProt P51813); experiment: Inhibition of recombinant full length His-tagged human Bmx cytoplasmic domain expressed in Baculovirus expression system at 1 uM by FRET assay relative to control
[23] = target: cGMP-dependent protein kinase 1 (Homo sapiens) (UniProt Q13976); experiment: Inhibition of PKG1alpha (unknown origin) at 1 uM by FRET assay relative to control
[24] = target: Dual specificity protein kinase CLK1 (Homo sapiens) (UniProt P49759); experiment: Inhibition of recombinant human GST-tagged CLK1 catalytic domain(129 to 484 residues)expressed in Escherichia coli at 1 uM by FRET assay relative to control
[25] = tested on: RAF proto-oncogene serine/threonine-protein kinase (Homo sapiens), P04049 [Y340D,Y341D]; experiment: Inhibition of recombinant N-terminal GST-tagged human RAF1 catalytic domain (306 to 648 residues) Y340D/Y341D double mutant expressed in baculovirus expression system at 1 uM by FRET assay relative to control; how it was run: as §3

RAC-alpha serine/threonine-protein kinase (Homo sapiens), sequence (P31749 whole entry): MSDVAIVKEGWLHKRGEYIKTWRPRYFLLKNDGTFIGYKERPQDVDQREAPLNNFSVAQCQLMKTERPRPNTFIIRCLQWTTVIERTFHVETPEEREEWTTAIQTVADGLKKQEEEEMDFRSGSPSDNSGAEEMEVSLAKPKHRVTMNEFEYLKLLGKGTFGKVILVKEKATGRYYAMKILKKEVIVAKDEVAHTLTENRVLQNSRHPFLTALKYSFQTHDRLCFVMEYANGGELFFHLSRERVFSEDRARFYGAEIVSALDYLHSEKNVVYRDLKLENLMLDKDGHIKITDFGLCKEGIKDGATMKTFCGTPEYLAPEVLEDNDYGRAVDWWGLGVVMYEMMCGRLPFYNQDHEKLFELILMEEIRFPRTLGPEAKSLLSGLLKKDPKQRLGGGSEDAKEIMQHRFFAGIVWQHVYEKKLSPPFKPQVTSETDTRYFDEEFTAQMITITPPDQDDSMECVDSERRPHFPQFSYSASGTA
Wee1-like protein kinase (Homo sapiens), sequence (P30291 whole entry, looked up): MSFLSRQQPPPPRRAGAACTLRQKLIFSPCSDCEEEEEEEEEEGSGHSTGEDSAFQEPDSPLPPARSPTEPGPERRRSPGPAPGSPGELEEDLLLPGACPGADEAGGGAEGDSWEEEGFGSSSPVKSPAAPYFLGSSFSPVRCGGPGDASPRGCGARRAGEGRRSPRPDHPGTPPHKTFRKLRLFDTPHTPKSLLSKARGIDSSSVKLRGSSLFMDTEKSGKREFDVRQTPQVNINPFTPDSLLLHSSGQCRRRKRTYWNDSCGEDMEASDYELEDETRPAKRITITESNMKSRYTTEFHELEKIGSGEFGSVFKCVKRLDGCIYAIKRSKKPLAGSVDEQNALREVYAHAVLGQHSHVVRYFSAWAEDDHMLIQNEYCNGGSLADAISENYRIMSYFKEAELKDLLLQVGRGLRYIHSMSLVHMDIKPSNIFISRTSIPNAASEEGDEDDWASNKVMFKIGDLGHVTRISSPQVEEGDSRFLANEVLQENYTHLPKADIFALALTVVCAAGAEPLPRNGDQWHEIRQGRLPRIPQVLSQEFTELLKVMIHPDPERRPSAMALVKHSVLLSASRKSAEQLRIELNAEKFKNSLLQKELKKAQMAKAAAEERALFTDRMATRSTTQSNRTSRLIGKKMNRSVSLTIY
SRSF protein kinase 3 (Homo sapiens), sequence (Q9UPE1 whole entry, the tested form may be a part): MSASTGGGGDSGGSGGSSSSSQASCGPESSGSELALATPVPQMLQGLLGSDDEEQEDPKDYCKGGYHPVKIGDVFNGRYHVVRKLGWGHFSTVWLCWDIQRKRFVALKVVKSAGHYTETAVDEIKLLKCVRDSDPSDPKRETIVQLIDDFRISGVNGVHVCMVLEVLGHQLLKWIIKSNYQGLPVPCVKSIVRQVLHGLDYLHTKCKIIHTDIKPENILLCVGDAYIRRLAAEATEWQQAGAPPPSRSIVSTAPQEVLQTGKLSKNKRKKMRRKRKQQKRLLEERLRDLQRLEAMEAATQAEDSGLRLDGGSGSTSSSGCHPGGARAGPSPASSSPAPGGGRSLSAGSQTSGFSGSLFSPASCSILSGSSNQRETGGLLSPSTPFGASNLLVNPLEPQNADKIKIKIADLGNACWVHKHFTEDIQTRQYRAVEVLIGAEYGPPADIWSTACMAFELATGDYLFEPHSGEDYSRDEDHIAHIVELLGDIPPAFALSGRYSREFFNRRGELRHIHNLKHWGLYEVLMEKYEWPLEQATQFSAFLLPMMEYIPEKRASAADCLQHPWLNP
Serine/threonine-protein kinase MARK1 (Homo sapiens), sequence (Q9P0L2 whole entry, looked up, the tested form may be a part): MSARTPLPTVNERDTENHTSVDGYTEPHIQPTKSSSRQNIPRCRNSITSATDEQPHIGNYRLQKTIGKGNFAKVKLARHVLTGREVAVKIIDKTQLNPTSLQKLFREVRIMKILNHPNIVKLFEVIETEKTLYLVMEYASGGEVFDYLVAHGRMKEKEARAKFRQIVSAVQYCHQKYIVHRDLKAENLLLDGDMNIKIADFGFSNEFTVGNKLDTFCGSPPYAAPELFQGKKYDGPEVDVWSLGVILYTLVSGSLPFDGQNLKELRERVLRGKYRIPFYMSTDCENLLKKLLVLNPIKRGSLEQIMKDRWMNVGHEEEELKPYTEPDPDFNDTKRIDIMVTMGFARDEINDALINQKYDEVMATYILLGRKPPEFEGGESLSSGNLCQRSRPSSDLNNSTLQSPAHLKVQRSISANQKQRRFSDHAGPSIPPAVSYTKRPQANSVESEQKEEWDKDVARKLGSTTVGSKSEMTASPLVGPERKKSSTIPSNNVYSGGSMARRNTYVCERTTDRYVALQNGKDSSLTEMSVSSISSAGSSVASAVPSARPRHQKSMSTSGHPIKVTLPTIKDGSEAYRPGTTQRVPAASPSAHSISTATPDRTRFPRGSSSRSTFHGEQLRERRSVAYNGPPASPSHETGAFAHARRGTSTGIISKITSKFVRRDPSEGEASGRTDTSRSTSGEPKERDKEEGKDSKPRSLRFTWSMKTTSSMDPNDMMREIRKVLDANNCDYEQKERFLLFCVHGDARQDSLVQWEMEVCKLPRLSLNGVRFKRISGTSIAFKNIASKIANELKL
Ephrin type-A receptor 7, sequence (Q15375 28-998 limits assumed): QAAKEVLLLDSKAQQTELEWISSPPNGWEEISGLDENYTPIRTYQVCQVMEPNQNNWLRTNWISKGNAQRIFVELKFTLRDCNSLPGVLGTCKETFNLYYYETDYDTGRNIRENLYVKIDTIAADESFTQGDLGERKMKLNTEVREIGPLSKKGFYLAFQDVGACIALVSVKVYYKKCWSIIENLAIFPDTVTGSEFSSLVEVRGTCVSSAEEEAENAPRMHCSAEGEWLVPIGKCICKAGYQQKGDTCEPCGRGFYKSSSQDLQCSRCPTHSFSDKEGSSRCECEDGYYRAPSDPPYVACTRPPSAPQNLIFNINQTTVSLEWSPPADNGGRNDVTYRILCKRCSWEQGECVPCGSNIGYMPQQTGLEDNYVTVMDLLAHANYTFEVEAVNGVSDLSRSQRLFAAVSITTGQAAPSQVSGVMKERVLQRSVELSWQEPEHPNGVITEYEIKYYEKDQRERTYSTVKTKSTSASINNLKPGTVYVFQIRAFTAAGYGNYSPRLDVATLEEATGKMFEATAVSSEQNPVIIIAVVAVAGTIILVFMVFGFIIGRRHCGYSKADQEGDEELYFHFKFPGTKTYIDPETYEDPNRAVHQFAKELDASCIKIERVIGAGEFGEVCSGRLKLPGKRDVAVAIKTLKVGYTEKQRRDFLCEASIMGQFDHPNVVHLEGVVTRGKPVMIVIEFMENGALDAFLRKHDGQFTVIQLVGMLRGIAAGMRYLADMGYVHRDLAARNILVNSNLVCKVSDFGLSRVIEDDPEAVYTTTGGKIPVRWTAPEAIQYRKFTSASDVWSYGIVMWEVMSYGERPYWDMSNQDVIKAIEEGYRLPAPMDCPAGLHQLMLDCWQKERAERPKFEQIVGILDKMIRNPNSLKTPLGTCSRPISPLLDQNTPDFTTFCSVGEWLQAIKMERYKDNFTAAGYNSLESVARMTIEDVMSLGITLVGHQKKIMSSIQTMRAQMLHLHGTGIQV
cGMP-dependent protein kinase 1 (Homo sapiens), sequence (Q13976 whole entry, the tested form may be a part): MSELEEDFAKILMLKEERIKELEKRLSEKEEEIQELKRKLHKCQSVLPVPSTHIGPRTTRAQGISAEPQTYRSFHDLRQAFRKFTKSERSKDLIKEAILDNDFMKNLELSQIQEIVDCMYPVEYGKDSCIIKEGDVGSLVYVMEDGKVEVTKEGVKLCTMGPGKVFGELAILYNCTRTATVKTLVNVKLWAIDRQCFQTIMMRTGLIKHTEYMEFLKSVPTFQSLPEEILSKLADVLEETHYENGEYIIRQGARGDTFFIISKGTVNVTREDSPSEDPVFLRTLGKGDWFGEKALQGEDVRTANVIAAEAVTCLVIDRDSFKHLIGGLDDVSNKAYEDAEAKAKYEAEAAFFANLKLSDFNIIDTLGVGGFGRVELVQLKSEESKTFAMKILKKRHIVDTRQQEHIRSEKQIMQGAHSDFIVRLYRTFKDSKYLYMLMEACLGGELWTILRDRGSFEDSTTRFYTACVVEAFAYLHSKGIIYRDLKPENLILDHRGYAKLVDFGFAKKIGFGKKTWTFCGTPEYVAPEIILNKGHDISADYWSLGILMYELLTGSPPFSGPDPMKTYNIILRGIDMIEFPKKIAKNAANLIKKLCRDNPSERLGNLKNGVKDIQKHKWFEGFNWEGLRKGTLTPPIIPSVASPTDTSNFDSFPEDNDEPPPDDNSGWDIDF
Interleukin-1 receptor-associated kinase 1 (Homo sapiens), sequence (P51617 whole entry, looked up, the tested form may be a part): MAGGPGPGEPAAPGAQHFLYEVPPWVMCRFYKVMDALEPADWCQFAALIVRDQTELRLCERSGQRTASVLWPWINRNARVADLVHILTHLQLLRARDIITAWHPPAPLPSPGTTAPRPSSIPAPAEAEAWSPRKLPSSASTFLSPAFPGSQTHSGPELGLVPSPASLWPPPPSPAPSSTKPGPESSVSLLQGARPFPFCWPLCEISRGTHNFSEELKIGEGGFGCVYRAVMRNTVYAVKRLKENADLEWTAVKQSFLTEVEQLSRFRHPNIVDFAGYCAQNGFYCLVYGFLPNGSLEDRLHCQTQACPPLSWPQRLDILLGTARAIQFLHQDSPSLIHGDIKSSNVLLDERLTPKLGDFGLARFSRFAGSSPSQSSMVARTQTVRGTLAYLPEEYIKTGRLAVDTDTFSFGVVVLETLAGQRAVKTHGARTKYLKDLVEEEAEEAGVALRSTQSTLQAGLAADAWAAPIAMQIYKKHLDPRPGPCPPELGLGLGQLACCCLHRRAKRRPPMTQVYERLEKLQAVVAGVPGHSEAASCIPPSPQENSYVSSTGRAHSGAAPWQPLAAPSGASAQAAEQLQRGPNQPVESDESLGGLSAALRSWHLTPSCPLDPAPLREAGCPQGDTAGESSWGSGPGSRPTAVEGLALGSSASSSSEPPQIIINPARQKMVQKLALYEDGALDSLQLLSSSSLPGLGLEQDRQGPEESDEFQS

SMILES | inhibition [1] [%] | inhibition [2] [%] | inhibition [3] [%] | inhibition [4] [%] | inhibition [5] [%] | Activity [6] [%] | inhibition [7] [%] | inhibition [8] [%] | inhibition [9] [%] | inhibition [10] [%] | inhibition [11] [%] | inhibition [12] [%] | inhibition [13] [%] | inhibition [14] [%] | inhibition [15] [%] | inhibition [16] [%] | inhibition [17] [%] | inhibition [18] [%] | pKd [19] | inhibition [20] [%] | further results
CC(C)n1nc(-c2cnc(N)c(OC(F)(F)F)c2)cc1[C@H]1[C@@H]2CN(C3COC3)C[C@@H]21 | 7.9 | -1.5 | 6.5 | 8.6 | -2.3 | > 50 | 9.1 | -2 | 23.9 | 1 | 1.7 | 4.9 | 16 | 19.6 | 11.4 | 39 | 7.8 | 1.6 | 6.34 | 8 | inhibition [21]: 0.5%; inhibition [22]: 7.8%; inhibition [23]: 0.1%; inhibition [24]: 1.8%; inhibition [25]: -1.9%
Nc1ncc(-c2cc([C@H]3[C@@H]4CN(C5COC5)C[C@@H]43)n(CC3CC3)n2)cc1C(F)(F)F | -0.8 | 4.8 | -2.4 | 3.8 | 1.5 | > 50 | 17.7 | -1.1 | 6.5 | -1.7 | -0.4 | 7.1 | 2.4 | 11.7 | 12.1 | 51.4 | 0.8 | 11.7 | 6.92 | -6.1 | inhibition [21]: 4%; inhibition [22]: 14.1%; inhibition [23]: -1.1%; inhibition [24]: 2.1%; inhibition [25]: 4%

— ChEMBL document CHEMBL4118097, “Selective Inhibitors of Dual Leucine Zipper Kinase (DLK, MAP3K12) with Activity in a Model of Alzheimer's Disease” (J Med Chem, 2017)
